In brackets after ≈: the same amount, converted by molar mass. Activity calls are given as the source filed them. The calls are words filed in the database; no cut-off is given here.
Key:
[1] = system: Mycobacterium avium; assay: Antimycobacterial activity against pyrazinamide-resistant Mycobacterium avium CNCTC My 152/73 after 5 days by microplate alamar blue assay; assay type: functional; conditions: CNCTC My 152/73, 120 h
Summary of the method: (§1)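 Microplate alamar blue assay run at pH 5.6, using conditions optimized for pyrazinamide. Strains came from the Czech National Collection of Type Cultures. MIC was read in µg/mL and converted to µM using molecular weight.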

[2] = system: HepG2; assay: Cytotoxicity against human HepG2 cells after 24 hrs; assay type: cell-based; conditions: HepG2, 24 h
Summary of the method: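 HepG2 human liver cells; loss of viability measured by a colorimetric tetrazolium-reduction assay. IC50 derived from the toxicity curves. Where limited solubility in the culture medium capped the tested concentration, only an estimate of the toxic concentration was given.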

[3] = Selectivity index, ratio of IC50 for human HepG2 cells to MIC for Mycobacterium tuberculosis H37Rv CNCTC My 331/88; assay type: toxicity, cell-based; conditions: read-out: Selectivity Index
Summary of the method: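 HepG2 human liver cell viability was measured by a colorimetric tetrazolium-reduction assay, and IC50 was derived from the toxicity curves. MIC against M. tuberculosis H37Rv came from the alamar blue microplate assay at pH 5.6. SI = IC50/MIC, both in molar units.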

[4] = Lipophilicity, log K of the compound by HPLC analysis; assay type: physicochemical
[5] = system: Mycobacterium avium; assay: Antimycobacterial activity against pyrazinamide-resistant Mycobacterium avium CNCTC My 80/72 after 5 days by microplate alamar blue assay; assay type: functional; conditions: CNCTC My 80/72, 120 h; summary of the method: as §1
[6] = system: Mycobacterium kansasii; assay: Antimycobacterial activity against pyrazinamide-resistant Mycobacterium kansasii CNCTC My 235/80 after 5 days by microplate alamar blue assay; assay type: functional; conditions: CNCTC My 235/80, 120 h; summary of the method: as §1
[7] = system: Mycobacterium tuberculosis; assay: Antimycobacterial activity against Mycobacterium tuberculosis H37Rv CNCTC My 331/88 after 5 days by microplate alamar blue assay; assay type: functional; conditions: H37Rv CNCTC My 331/88, 120 h; summary of the method: as §1
[8] = system: Trichophyton mentagrophytes; assay: Antifungal activity against Trichophyton mentagrophytes 445 after 72 to 120 hrs by microdilution broth method; assay type: functional, organism-based
[9] = system: Lichtheimia corymbifera; assay: Antifungal activity against Absidia corymbifera 272 after 72 to 120 hrs by microdilution broth method; assay type: functional, organism-based
[10] = system: Aspergillus fumigatus; assay: Antifungal activity against Aspergillus fumigatus 231 after 72 to 120 hrs by microdilution broth method; assay type: functional, organism-based
[11] = system: Nakaseomyces glabratus; assay: Antifungal activity against Candida glabrata 20/I after 72 to 120 hrs by microdilution broth method; assay type: functional, organism-based
[12] = system: Trichosporon asahii; assay: Antifungal activity against Trichosporon asahii 1188 after 72 to 120 hrs by microdilution broth method; assay type: functional, organism-based
[13] = system: Pichia kudriavzevii; assay: Antifungal activity against Candida krusei E28 after 72 to 120 hrs by microdilution broth method; assay type: functional, organism-based
[14] = system: Candida tropicalis; assay: Antifungal activity against Candida tropicalis 156 after 72 to 120 hrs by microdilution broth method; assay type: functional, organism-based
[15] = system: Candida albicans; assay: Antifungal activity against Candida albicans ATCC 44859 after 72 to 120 hrs by microdilution broth method; assay type: functional, organism-based
[16] = system: Trichophyton mentagrophytes; assay: Antifungal activity against Trichophyton mentagrophytes after 72 to 120 hrs by microdilution broth method; assay type: functional, organism-based
[17] = system: Staphylococcus epidermidis; assay: Antibacterial activity against Staphylococcus epidermidis H 6966/08 after 48 hrs by microdilution broth method; assay type: functional
Summary of the method: (§2)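 Antibacterial screen with compound concentrations up to a highest level of 500 µM. Results expressed as MIC in µM.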

[18] = system: Klebsiella pneumoniae; assay: Antibacterial activity against ESBL positive Klebsiella pneumoniae J 14368/08 after 24 to 48 hrs by microdilution broth method; assay type: functional, organism-based; summary of the method: as §2
[19] = system: Klebsiella pneumoniae; assay: Antibacterial activity against Klebsiella pneumoniae D 11750/08 after 24 to 48 hrs by microdilution broth method; assay type: functional, organism-based; summary of the method: as §2
[20] = system: Enterococcus sp.; assay: Antibacterial activity against Enterococcus sp. J 14365/08 after 24 to 48 hrs by microdilution broth method; assay type: functional, organism-based; summary of the method: as §2
[21] = system: Staphylococcus epidermidis; assay: Antibacterial activity against methicillin-resistant Staphylococcus epidermidis H 5996/08 after 24 to 48 hrs by microdilution broth method; assay type: functional, organism-based
[22] = system: Pseudomonas aeruginosa; assay: Antibacterial activity against Pseudomonas aeruginosa CCM 1961 after 24 to 48 hrs by microdilution broth method; assay type: functional, organism-based; summary of the method: as §2
[23] = system: Escherichia coli; assay: Antibacterial activity against Escherichia coli CCM 4517 after 24 to 48 hrs by microdilution broth method; assay type: functional, organism-based; summary of the method: as §2
[24] = system: Staphylococcus aureus; assay: Antibacterial activity against Staphylococcus aureus CCM 4516/08 after 24 to 48 hrs by microdilution broth method; assay type: functional, organism-based; summary of the method: as §2
[25] = system: Staphylococcus epidermidis; assay: Antibacterial activity against Staphylococcus epidermidis H 6966/08 up to 500 uM after 24 to 48 hrs by microdilution broth method; assay type: functional, organism-based; summary of the method: as §2

Row | Compound | MIC [1] [µg/mL] | log K [4] | MIC [5] [µg/mL] | MIC [6] | MIC [7] | Activity [8] | Activity [9] | Activity [10] | Activity [11] | Activity [12] | Activity [13] | Activity [14] | Activity [15] | Activity [16] | Activity [17] | Activity [18] | Activity [19] | Activity [20] | Activity [21] | Activity [22] | further results
1 | NC(=O)c1cncc(Cl)n1 | > 100 | -0.4165 | > 100 | > 100 µg/mL | 635 µM | inactive | inactive | inactive | inactive | inactive | inactive | inactive | inactive | inactive | inactive | inactive | inactive | inactive | inactive | inactive | IC50 [2]: 3.5 mM; selectivity ratio [3]: 5.5; Activity [23]: inactive; Activity [24]: inactive; Activity [25]: inactive
2 | CCCCCCCCNc1cnc(C(N)=O)cn1 | > 100 | 0.693 | > 100 | 25 µM | 25 µM | inactive | inactive | inactive | inactive | inactive | inactive | inactive | inactive | inactive | inactive | inactive | inactive | inactive | inactive | inactive | IC50 [2]: > 0.25 mM; selectivity ratio [3]: > 10; Activity [23]: inactive; Activity [24]: inactive; Activity [25]: inactive
3 | CCCCCCCNc1cncc(C(N)=O)n1 | 100 (≈ 423 µM) | 0.4273 | 100 (≈ 423 µM) | 212 µM | 106 µM | inactive | inactive | inactive | inactive | inactive | inactive | inactive | inactive | inactive | inactive | inactive | inactive | inactive | inactive | inactive | Activity [23]: inactive; Activity [24]: inactive; Activity [25]: inactive
4 | NC(=O)c1cnc(NCCc2ccccc2)cn1 | > 100 | -0.0382 | > 100 | 100 µg/mL | 206 µM | inactive | inactive | inactive | inactive | inactive | inactive | inactive | inactive | inactive | inactive | inactive | inactive | inactive | inactive | inactive | Activity [23]: inactive; Activity [24]: inactive; Activity [25]: inactive
5 | NC(=O)c1cncc(NCCc2ccccc2)n1 | > 100 | -0.0986 | > 100 | > 100 µg/mL | > 100 µg/mL | inactive | inactive | inactive | inactive | inactive | inactive | inactive | inactive | inactive | inactive | inactive | inactive | inactive | inactive | inactive | Activity [23]: inactive; Activity [24]: inactive; Activity [25]: inactive
6 | NC(=O)c1cnccn1 [PYRAZINAMIDE] | > 100 | -0.6872 | > 100 | > 100 µg/mL | 102 µM | – | – | – | – | – | – | – | – | – | – | – | – | – | – | – | IC50 [2]: > 10 mM; selectivity ratio [3]: > 98.1
7 | CCCCCNc1cnc(C(N)=O)cn1 | > 100 | 0.0181 | > 100 | > 100 µg/mL | > 100 µg/mL | inactive | inactive | inactive | inactive | inactive | inactive | inactive | inactive | inactive | inactive | inactive | inactive | inactive | inactive | inactive | Activity [23]: inactive; Activity [24]: inactive; Activity [25]: inactive
8 | NC(=O)c1cnc(N)cn1 | > 100 | -0.7852 | > 100 | > 100 µg/mL | > 100 µg/mL | inactive | inactive | inactive | inactive | inactive | inactive | inactive | inactive | inactive | inactive | inactive | inactive | inactive | inactive | inactive | Activity [23]: inactive; Activity [24]: inactive; Activity [25]: inactive
9 | CCNc1cncc(C(N)=O)n1 | > 100 | -0.6318 | > 100 | > 100 µg/mL | > 100 µg/mL | inactive | inactive | inactive | inactive | inactive | inactive | inactive | inactive | inactive | inactive | inactive | inactive | inactive | inactive | inactive | Activity [23]: inactive; Activity [24]: inactive; Activity [25]: inactive
10 | CCCCCNc1cncc(C(N)=O)n1 | > 100 | -0.0095 | > 100 | > 100 µg/mL | 100 µg/mL | inactive | inactive | inactive | inactive | inactive | inactive | inactive | inactive | inactive | inactive | inactive | inactive | inactive | inactive | inactive | Activity [23]: inactive; Activity [24]: inactive; Activity [25]: inactive

Source: ChEMBL document CHEMBL3102810, “Alkylamino derivatives of pyrazinamide: synthesis and antimycobacterial evaluation” (Bioorg Med Chem Lett, 2014)
